From ChEMBL document CHEMBL4706563, “Triphenylethylene analogues: Design, synthesis and evaluation of antitumor activity and topoisomerase inhibitors” (Eur J Med Chem, 2020)
Calls of active or inactive are those of the source. The rule behind the calls is not given here.

Legend:
[1] = test system: BT-549; experiment: Antiproliferative activity against human BT-549 cells assessed as growth inhibition at 10 uM relative to control; assay type: functional
Procedure, shortened: (§1)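 Single-dose screen run by the US National Cancer Institute across its 60-human tumour cell line panel. Each compound was tested at one concentration. Percent growth inhibition was recorded for each cell line.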

[2] = test system: UACC-62; experiment: Antiproliferative activity against human UACC-62 cells assessed as growth inhibition at 10 uM relative to control; assay type: functional
Procedure, shortened: (§2)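 NCI 60 human tumour cell line panel screen. Compounds tested at a single dose and growth inhibition (%) determined for each line.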

[3] = test system: TK-10; experiment: Antiproliferative activity against human TK-10 cells assessed as growth inhibition at 10 uM relative to control; assay type: functional; conditions: read-out: GI; procedure, shortened: as §2
[4] = test system: Hs-578T; experiment: Antiproliferative activity against human Hs-578T cells assessed as growth inhibition at 10 uM relative to control; assay type: functional; conditions: read-out: GI; procedure, shortened: as §1
[5] = test system: PC-3; experiment: Antiproliferative activity against human PC-3 cells assessed as growth inhibition at 10 uM relative to control; assay type: functional; conditions: read-out: GI; procedure, shortened: as §1
[6] = test system: SNB-19; experiment: Antiproliferative activity against human SNB-19 cells assessed as growth inhibition at 10 uM relative to control; assay type: functional; conditions: read-out: GI; procedure, shortened: as §2
[7] = test system: Malme-3M; experiment: Antiproliferative activity against human Malme-3M cells assessed as growth inhibition at 10 uM relative to control; assay type: functional; conditions: read-out: GI; procedure, shortened: as §1
[8] = test system: UACC-257; experiment: Antiproliferative activity against human UACC-257 cells assessed as growth inhibition at 10 uM relative to control; assay type: functional; conditions: read-out: GI; procedure, shortened: as §2
[9] = Antiproliferative activity against human prostate cancer cells; assay type: functional; conditions: Prostate tumor cell line; for CC50: read-out: LC50 (the source's name)
[10] = test system: CAKI-1; experiment: Antiproliferative activity against human CAKI-1 cells assessed as growth inhibition at 10 uM relative to control; assay type: functional; conditions: read-out: GI; procedure, shortened: as §1
[11] = test system: SW-620; experiment: Antiproliferative activity against human SW-620 cells assessed as growth inhibition at 10 uM relative to control; assay type: functional; conditions: read-out: GI; procedure, shortened: as §2
[12] = test system: NCI-H522; experiment: Antiproliferative activity against human NCI-H522 cells assessed as growth inhibition at 10 uM relative to control; assay type: functional; conditions: read-out: GI; procedure, shortened: as §1
[13] = test system: HCC 2998; experiment: Antiproliferative activity against human HCC 2998 cells assessed as growth inhibition at 10 uM relative to control; assay type: functional; conditions: read-out: GI; procedure, shortened: as §1
[14] = test system: KM12; experiment: Antiproliferative activity against human KM12 cells assessed as growth inhibition at 10 uM relative to control; assay type: functional; conditions: read-out: GI; procedure, shortened: as §1
[15] = test system: NCI-H23; experiment: Antiproliferative activity against human NCI-H23 cells assessed as growth inhibition at 10 uM relative to control; assay type: functional; conditions: read-out: GI; procedure, shortened: as §1
[16] = Antiproliferative activity against human colon cancer cells; assay type: functional; conditions: Colon cancer cell line
[17] = test system: EKVX; experiment: Antiproliferative activity against human EKVX cells assessed as growth inhibition at 10 uM relative to control; assay type: functional; conditions: read-out: GI; procedure, shortened: as §1
[18] = test system: SF-268; experiment: Antiproliferative activity against human SF-268 cells assessed as growth inhibition at 10 uM relative to control; assay type: functional; conditions: read-out: GI; procedure, shortened: as §1
[19] = Antiproliferative activity against human Non-small cell lung cancer cells; assay type: functional; conditions: Non-small cell lung cancer cell line; for CC50: read-out: LC50 (the source's name)
[20] = test system: SR; experiment: Antiproliferative activity against human SR cells assessed as growth inhibition at 10 uM relative to control; assay type: functional; conditions: read-out: GI; procedure, shortened: as §2
[21] = test system: HEK293; experiment: Cytotoxicity against human HEK293 cells at 10^-4 M incubated for 24 hrs by MTT assay relative to control; assay type: cell-based; conditions: hek293, 24 h, 100 µM
Procedure, shortened: (§3)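 HEK293 cells grown in low-glucose DMEM with 10% FBS, glutamine, penicillin/streptomycin at 37 °C, 5% CO2. Cells exposed to compound at 10^-4 to 10^-8 M for 24 h at 37 °C. MTT from 5 mg/mL stock added for 4 h at 37 °C in dark. Formazan dissolved in DMSO and read at 570 nm. % toxicity calculated relative to medium-only control wells. Three experiments, each in triplicate.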

[22] = test system: HEK293; experiment: Cytotoxicity against human HEK293 cells at 10^-5 M incubated for 24 hrs by MTT assay relative to control; assay type: cell-based; conditions: hek293, 24 h, 10 µM; procedure, shortened: as §3
[23] = test system: HEK293; experiment: Cytotoxicity against human HEK293 cells at 10^-6 M incubated for 24 hrs by MTT assay relative to control; assay type: cell-based; conditions: hek293, 24 h, 1 µM; procedure, shortened: as §3
[24] = test system: HEK293; experiment: Cytotoxicity against human HEK293 cells at 100 uM incubated for 24 hrs by MTT assay relative to control; assay type: cell-based; conditions: hek293, 24 h; procedure, shortened: as §3
[25] = test system: HEK293; experiment: Cytotoxicity against human HEK293 cells at 10^-8 M incubated for 24 hrs by MTT assay relative to control; assay type: cell-based; conditions: hek293, 24 h, 0.01 µM; procedure, shortened: as §3
[26] = test system: HEK293; experiment: Cytotoxicity against human HEK293 cells at 10^-7 M incubated for 24 hrs by MTT assay relative to control; assay type: cell-based; conditions: hek293, 24 h, 0.1 µM; procedure, shortened: as §3

Structure (SMILES) | inhibition of growth at 10 µM [3] | inhibition of growth at 10 µM [4] | inhibition of growth at 10 µM [5] | inhibition of growth at 10 µM [6] | inhibition of growth at 10 µM [7] | inhibition of growth at 10 µM [8] | GI50 [9] | TGI [9] | CC50 [9] | inhibition of growth at 10 µM [10] | inhibition of growth at 10 µM [11] | inhibition of growth at 10 µM [12] | inhibition of growth at 10 µM [13] | inhibition of growth at 10 µM [14] | inhibition of growth at 10 µM [15] | GI50 [16] | TGI [16] | inhibition of growth at 10 µM [17] | GI50 [19] | TGI [19] | further results
CC/C(=C(\c1ccccc1)c1ccc(OCCN(C)C)cc1)c1ccccc1 [TAMOXIFEN] | 48.1% | 39.5% | 65.6% | 47.4% | -67.5% | -64.3% | 4.4 µM | 11.1 µM | 233 µM | 70.9% | 95.1% | 53.4% | 83.7% | 75% | 39.7% | 1.88 µM | 5.96 µM | 40% | 4.01 µM | 9.2 µM | inhibition of growth at 10 µM ([1]; read-out: GI): 30.2%; growth inhibition (GI) [2]: inactive; inhibition of growth at 10 µM [18]: 43.3%; CC50 [19]: 2.6 µM; inhibition of growth at 10 µM [20]: -18.9%
C/C(=C(/c1ccccc1)c1ccc(OCC(O)CNCCN2CCOCC2)cc1)c1ccccc1 (stereo unspecified) | 26.5% | 29.5% | 34.5% | 8.8% | -71.7% | -27.5% | 3.57 µM | 13 µM | 38.5 µM | 32.1% | 51% | 55.5% | -59.6% | 45.7% | 16.8% | 2.06 µM | 5.51 µM | 17.2% | 4.19 µM | 12.2 µM | growth inhibition (GI) [1]: inactive; inhibition of growth at 10 µM ([2]; read-out: GI): 37.3%; Activity [21]: 15.82%; Activity [22]: 13.73%; LC50 [16]: 13.8 µM; Activity [23]: 7.04%; Activity [24]: 20%; Activity [25]: 4.74%; Activity [26]: 5.43%; CC50 [19]: 36.3 µM; inhibition of growth at 10 µM [20]: 99.3%
